Data published in ChEMBL document CHEMBL4477162, “Galanthamine, Plicamine, and Secoplicamine Alkaloids from Zephyranthes candida and Their Anti-acetylcholinesterase and Anti-inflammatory Activities” (J Nat Prod, 2016).
The source made the active and inactive calls. The rule behind the calls is not given here.

Tests used:
RAW264.7 [1] = assay: Antiinflammatory activity in mouse RAW264.7 cells assessed as inhibition of LPS-induced NO production at 200 uM after 24 hrs by Griess assay; format: functional, cell-based
RAW264.7 [2] = assay: Antiinflammatory activity in mouse RAW264.7 cells assessed as inhibition of LPS-induced NO production after 24 hrs by Griess assay; format: functional, cell-based; details: RAW264.7, 24 h
Summary of the method: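 LPS-stimulated RAW 264.7 mouse macrophages; compound inhibition of NO production measured, with dexamethasone as positive control. The protocol follows a previously described method.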

RAW264.7 [3] = assay: Cytotoxicity against mouse RAW264.7 cells at 200 uM; format: cell-based; details: raw264.7, 200 µM
Acetylcholinesterase = Acetylcholinesterase (Electrophorus electricus, UniProt O42275); assay: Inhibition of electric eel AChE using acetylthiocholine iodide as substrate measured every 13 secs by Ellman's method
Acetylcholinesterase, sequence (O42275 whole entry): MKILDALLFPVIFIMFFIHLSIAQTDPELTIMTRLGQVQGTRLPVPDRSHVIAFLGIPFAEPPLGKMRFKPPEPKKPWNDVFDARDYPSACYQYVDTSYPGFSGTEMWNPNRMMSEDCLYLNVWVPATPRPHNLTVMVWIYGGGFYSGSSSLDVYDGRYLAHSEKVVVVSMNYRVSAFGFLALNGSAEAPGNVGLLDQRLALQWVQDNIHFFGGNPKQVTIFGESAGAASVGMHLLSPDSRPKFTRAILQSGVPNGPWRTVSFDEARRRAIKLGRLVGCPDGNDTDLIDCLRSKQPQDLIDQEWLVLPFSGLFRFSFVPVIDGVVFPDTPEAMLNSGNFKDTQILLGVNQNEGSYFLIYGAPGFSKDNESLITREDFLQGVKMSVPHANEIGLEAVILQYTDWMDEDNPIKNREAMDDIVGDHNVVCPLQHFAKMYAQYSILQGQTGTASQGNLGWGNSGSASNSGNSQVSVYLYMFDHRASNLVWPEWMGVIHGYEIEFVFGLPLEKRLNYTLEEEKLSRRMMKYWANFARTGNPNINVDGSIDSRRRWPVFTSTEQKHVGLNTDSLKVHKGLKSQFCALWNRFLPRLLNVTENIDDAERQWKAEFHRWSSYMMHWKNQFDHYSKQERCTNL

Row | SMILES | inhibition (RAW264.7 [1]) | further results
1 | COc1ccc2c3c1O[C@H]1C[C@@H](O)C=C[C@@]31[C@@H](O)C[N+](C)([O-])C2 (stereo partly drawn) | inactive | –
2 | COc1ccc2c3c1O[C@H]1C[C@@H](O)C=C[C@@]31CCN(C)C2 | inactive | –
3 | CN1CC[C@@]23C=C[C@H](O)C[C@@H]2Oc2c(O)ccc(c23)C1 | inactive | –
4 | CC[C@H](C)CN1Cc2cc3c(cc2[C@@]24C=C[C@@H](OC)C[C@@H]2N(C)C(=O)[C@@H]14)OCO3 | inactive | –
5 | CO[C@@H]1C=C[C@@]23c4cc5c(cc4CN(CCc4ccc(O)cc4)[C@@H]2C(=O)N(C)[C@H]3C1)OCO5 | inactive | –
6 | CO[C@@H]1C=C[C@@]2(C(=O)N(CCC(C)C)Cc3cc4c(cc32)OCO4)[C@@H](N(C)C=O)C1 | – | IC50 (RAW264.7 [2]): 23.6 µM; Activity (RAW264.7 [3]): Non-Toxic
7 | CO[C@@H]1C=C[C@@]23c4cc5c(cc4C=N[C@@H]2C(=O)N(C)[C@H]3C1)OCO5 | inactive | –
8 | CO[C@@H]1C=C[C@@]23c4cc5c(cc4CN(CCc4ccccc4)[C@@H]2C(=O)N(C)[C@H]3C1)OCO5 | – | IC50 (RAW264.7 [2]): 10.2 µM; Activity (RAW264.7 [3]): Non-Toxic
9 | COc1ccc2c3c1O[C@H]1C[C@@H](O)CC[C@@]31CCN(C)C2 | inactive | –
10 | CO[C@@H]1C=C[C@@]23c4cc5c(cc4C[N+]([O-])(CCc4ccc(O)cc4)[C@@H]2C(=O)N(C)[C@H]3C1)OCO5 (stereo partly drawn) | – | IC50 (Acetylcholinesterase): 75.3 µM; IC50 (RAW264.7 [2]): 7.5 µM; Activity (RAW264.7 [3]): Non-Toxic
11 | CCCCCCN1Cc2cc3c(cc2[C@@]24C=C[C@@H](OC)C[C@@H]2N(C)C(=O)[C@@H]14)OCO3 | inactive | –
12 | CO[C@@H]1C=C[C@@]23c4cc5c(cc4CN(CCc4c[nH]c6ccccc46)[C@@H]2C(=O)N(C)[C@H]3C1)OCO5 | – | IC50 (Acetylcholinesterase): 111 µM; IC50 (RAW264.7 [2]): 18 µM; Activity (RAW264.7 [3]): Non-Toxic
13 | CO[C@@H]1C=C[C@@]23c4cc5c(cc4CN(CCCC(=O)O)[C@@H]2C(=O)N(C)[C@H]3C1)OCO5 | – | IC50 (RAW264.7 [2]): 18.8 µM; Activity (RAW264.7 [3]): Non-Toxic
14 | CO[C@@H]1C=C[C@@]23c4cc5c(cc4CN(CCC(C)C)[C@@H]2C(=O)N(C)[C@H]3C1)OCO5 | inactive | –
15 | COc1ccc2c3c1O[C@H]1C[C@@H](O)CC[C@@]31[C@@H](O)C[N+](C)([O-])C2 (stereo partly drawn) | inactive | –
16 | CO[C@@H]1C=C[C@@]23c4cc5c(cc4C[N+]([O-])(CCC(C)C)[C@@H]2C(=O)N(C)[C@H]3C1)OCO5 (stereo partly drawn) | inactive | IC50 (Acetylcholinesterase): 57.3 µM
17 | CO[C@@H]1C=C[C@@]2(C(=O)N(C)Cc3cc4c(cc32)OCO4)[C@@H](N(C)C=O)C1 | inactive | –
18 | CN1CC[C@@]23CC[C@H](O)C[C@@H]2Oc2c(O)ccc(c23)C1 | inactive | –
19 | COc1ccc2c3c1O[C@H]1C[C@@H](O)C=C[C@@]31[C@@H](O)CN(C)C2 | inactive | –
20 | COc1ccc2c3c1O[C@H]1[C@@H](O)[C@@H](O)C=C[C@@]31[C@@H](O)CN(C)C2 | inactive | –
21 | CN1Cc2ccc(O)c3c2[C@@]2(C=C[C@H](O)C[C@@H]2O3)[C@@H](O)C1 | inactive | IC50 (Acetylcholinesterase): 169 µM
22 | COc1ccc2c3c1O[C@H]1C[C@@H](O)CC[C@@]31[C@@H](O)CN(C)C2 | inactive | –
23 | CN1Cc2ccc(O)c3c2[C@@]2(CC[C@H](O)C[C@@H]2O3)[C@@H](O)C1 | inactive | –
24 | CO[C@@H]1C=C[C@@]23c4cc5c(cc4CN(C)[C@@H]2C(=O)N(C)[C@H]3C1)OCO5 | inactive | –
